Assay results gathered from unrelated publications.
Compare with care: the assays were run in different laboratories.
Target: Mitogen-activated protein kinase 7 (MAPK7, Homo sapiens, UniProt Q13164)

Structure (SMILES)	assay	test system	conditions	quantity	value
O=C(Nc1ccc(Oc2ccc(F)cc2)cc1)N1CCc2ncccc2[C@H]1c1ccc(F)cc1	cell-free assay, competition with immobilised ligand	–	1 µM	remaining binding	96%
CNc1cc(Oc2cc(C(=O)Nc3cc(N4CCN(C)CC4)cc(C(F)(F)F)c3)ccc2C)ncn1	target engagement in cells, inhibitor, chemoproteomics	Huh-7	1 µM	inhibition	-24.1%
CCCCNc1ncc2c(-c3ccc(F)cc3)nn(C[C@H]3CC[C@H](N)CC3)c2n1	target engagement in cells, inhibitor, chemoproteomics	–	20 mM	inhibition	11%
CC/C(=N\NC(=O)NCc1cccc(O)c1)c1ccc(O)c(C)c1O	enzyme activity, inhibitor	–	0.1 µM	inhibition	-1.7%
Cc1nccc(COC(=O)N2C[C@@H]3[C@@H](CNC(=O)c4ccc5[nH]nnc5c4)[C@@H]3C2)n1	cell-free assay, competition with immobilised ligand	–	1 µM	remaining binding	98%
O=C(Nc1cnn(-c2csc(C(=O)NC3COC3)c2)c1)Nc1c(F)cccc1Cl	enzyme activity, inhibitor	–	5 µM	remaining activity	75.9%
Nc1ncnc2occ(-c3ccc(NC(=O)Nc4cc(C(F)(F)F)ccc4F)cc3)c12	cell-free assay, inhibitor	–	20 µM	remaining signal	1.6%
CC(C)(O)[C@H]1CC[C@H](Nc2ccc3ncc(-c4cccc(C(F)(F)F)c4)n3n2)CC1	enzyme activity, inhibitor	–	1 µM	remaining activity	98.9%
CC(C)(C)c1nc(-c2cccc(NS(=O)(=O)c3c(F)cccc3F)c2F)c(-c2ccnc(N)n2)s1	enzyme activity, inhibitor, radiometric	–	1 µM	remaining activity	74%
COc1cccc2c(NCc3ccccc3)nc(-n3c(N)nc4ccccc43)nc12	target engagement in cells, inhibitor, chemoproteomics	–	20 mM	inhibition	-14.3%
CS(=O)(=O)N1CCCC(NC(=O)[C@H](CCC2CCCCC2)NC(=O)c2ccc(CNc3ncnc4c3nnn4-c3ccccc3)cc2)C1 (stereo partly shown)	cell-free assay, competition with immobilised ligand	–	0.1 µM	remaining binding	94%
FC(F)(F)Oc1cccc(-c2cnc3ccc(-c4ccncc4)nn23)c1	enzyme activity, inhibitor, radiometric	–	5 µM	activity vs control	56%
COc1cc(Nc2cnc(C#N)c(O[C@H](C)CN(C)C)n2)ncc1-c1cnn(C)c1	enzyme activity, inhibitor, radiometric	–	1 µM	remaining activity	86%
